# KCNQ1 inh – inhibitors of human KCNQ1 channel, primary screen, cell-based, thallium flux, high-throughput | Potassium voltage-gated channel subfamily KQT member 1 (Homo sapiens), P51787 | CHO-K1 KCNQ1, FluxOR thallium flux fluorescence; stronger effect = higher value | B-score at 10 µM | 310,000 compounds, 1.3% hits;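 active means compounds whose thallium flux B-score, printed positive for inhibition, exceeds three library SD while starting fluorescence stays within three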;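 further: channel opened by potassium depolarization with thallium stimulus after 20 min compound exposure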
# KCNQ1 pot – potentiators or activators of KCNQ1 channel, primary screen, cell-based, thallium flux, high-throughput; Potassium voltage-gated channel subfamily KQT member 1 (Homo sapiens), P51787; CHO-K1 KCNQ1, thallium flux FluxOR fluorescence; stronger effect = higher value; B-score at 10 µM; 310,000 compounds, 0.35% hits; AID 2648, 2010;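 active means fluorescence ratio B-score, a plate-corrected score, at least three library SD, with initial intensity B-score within 5 SD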
#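 Medium – assay buffer, equal DMSO in all wells · Material – CHO-K1 cell line with stable KCNQ1 potassium channel expression · Signal – kinetic FluxOR thallium fluorescence, 10-s 1-Hz baseline, 110-s post-stimulus read · Compound – single concentration per compound, DMSO matched to controls · Schedule – 37 °C overnight plating, 90-min dark dye load, 20-min compound pretreatment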
# KCNK3 block – human KCNK3 channel inhibitors, primary screen, CHO cells, FluxOR thallium flux, B-score | 340,000 compounds, 0.84% hits | B-score at 10 µM | FluxOR fluorescence; stronger effect = lower value;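 active means B-score under library mean minus 4 SD, starting fluorescence ratio at most library mean plus 5 SD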;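 further: more negative B-score means stronger inhibition of thallium flux through KCNK3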
# Target sequence (O14649 whole entry, looked up): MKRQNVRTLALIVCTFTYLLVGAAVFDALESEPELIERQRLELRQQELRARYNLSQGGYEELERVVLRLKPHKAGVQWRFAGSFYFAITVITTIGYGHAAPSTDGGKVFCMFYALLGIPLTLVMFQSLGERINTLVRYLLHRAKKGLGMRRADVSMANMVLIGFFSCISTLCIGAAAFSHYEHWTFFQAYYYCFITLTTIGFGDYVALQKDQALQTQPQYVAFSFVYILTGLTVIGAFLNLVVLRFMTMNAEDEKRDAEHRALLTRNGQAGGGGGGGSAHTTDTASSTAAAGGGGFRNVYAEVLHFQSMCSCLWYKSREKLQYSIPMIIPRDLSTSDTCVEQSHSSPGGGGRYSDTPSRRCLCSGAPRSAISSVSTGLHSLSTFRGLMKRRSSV
# KCNK9 inh – KCNK9 potassium channel inhibitors, primary screen, HEK293 cells, thallium flux | AID 488922, 2010 | 310,000 compounds, 1.2% hits | FluxOR thallium flux fluorescence; stronger effect = lower value | B-score at 10 µM;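 active means ratio B-score over 3 SD below the library mean, with starting fluorescence within 5 SD of its mean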;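 further: negative B-score means less thallium flux so channel inhibition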
# hERG rescue – hERG rescue from dofetilide block, primary screen, cell-based, CHO-hERG, FluxOR thallium flux, dofetilide IC70; Voltage-gated inwardly rectifying potassium channel KCNH2 (Homo sapiens), Q12809; dofetilide IC70 present; activation (rescue from dofetilide block), less the hit threshold, % at 10 µM; 310,000 compounds, 0.51% hits;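 active means activation above the mean of controls blocked by dofetilide plus 5 SD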;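 further: thallium influx through hERG after potassium depolarization seen as dye fluorescence rise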
# Kir21 block – inhibitors of mouse Kir2.1 inward-rectifier potassium channel; Inward rectifier potassium channel 2 (Mus musculus), P35561; HEK293-Kir2.1, FluxOR thallium flux fluorescence; stronger effect = lower value; B-score at 10 µM; 310,000 compounds, 0.85% hits; AID 1672, 2009;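 active means fluorescence ratio B-score at or below minus 3 SD of library scores, with starting-brightness B-score within 2 SD, cut at about -4.2 in these data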;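 further: channel flux triggered by added potassium and thallium sulfate stimulus; B-score of peak minus minimum fluorescence over baseline after thallium stimulus; more negative B-score means stronger Kir2.1 block with less thallium influx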
# Target sequence (P35561 whole entry, looked up): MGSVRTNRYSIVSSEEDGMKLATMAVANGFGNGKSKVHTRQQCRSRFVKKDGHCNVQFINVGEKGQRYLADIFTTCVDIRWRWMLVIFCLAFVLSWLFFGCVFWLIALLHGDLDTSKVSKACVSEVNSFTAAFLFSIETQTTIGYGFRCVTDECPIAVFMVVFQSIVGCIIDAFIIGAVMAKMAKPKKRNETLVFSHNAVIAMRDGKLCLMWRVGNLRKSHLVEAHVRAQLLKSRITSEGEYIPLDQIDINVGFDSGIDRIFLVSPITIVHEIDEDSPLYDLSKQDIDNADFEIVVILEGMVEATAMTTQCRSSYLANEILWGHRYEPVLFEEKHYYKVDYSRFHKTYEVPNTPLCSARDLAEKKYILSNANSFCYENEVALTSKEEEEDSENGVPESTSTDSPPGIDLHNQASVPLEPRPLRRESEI
# KCNQ1 inh valid – KCNQ1 potassium channel inhibitors, confirmation, cell-based, Tl flux, duplicate; shares compounds with KCNQ1 inh; AID 588353, 2011; KCNQ1 cell line, FluxOR thallium flux fluorescence; 1,600 compounds, 93% hits; inhibition, % at 10 µM;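 active means primary screen active, with duplicate mean exceeding buffer control mean plus 3 SD of buffer wells, cut at about 28% in these data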;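 further: 0% = buffer control ratio and 100% = XE991 inhibitor control ratio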
# CHO Tl flux – thallium flux effects in parental CHO cells, counter-screen for KCNQ1 inhibitor project, cell-based, Tl flux | shares compounds with KCNQ1 inh | parental CHO-K1, FluxOR thallium flux fluorescence ratio; stronger effect = lower value; zero means no signal rise above baseline | fluorescence ratio (Tl flux) at 10 µM | 1,600 compounds, 21% hits;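 active means mean of duplicate thallium-flux fluorescence ratios in parental host cells more than 5 SD below the buffer control mean, cut at about 0.38 in these data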;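 further: ratio is peak minus minimum fluorescence divided by baseline fluorescence; actives read low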
# KCNQ1 APC inh – KCNQ1 channel inhibitors, confirmation, orthogonal assay, cell-based, automated electrophysiology. shares compounds with KCNQ1 inh. AID 624120, 2012. 490 compounds, 20% hits. KCNQ1-CHO cells, automated patch clamp current. calls only at 10 µM;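 active means KCNQ1 current drop exceeding 3 SD of negative control wells, seen in both duplicate runs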;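 further: steady state current during a 2 s step from -80 to +40 mV; negative values mean current inhibition and positive values mean potentiation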
# KCNQ2 spec – KCNQ2 channel inhibition, selectivity assay for KCNQ1 inhibitor project, cell-based; 1,600 compounds, 71% hits; KCNQ2 cells, FluxOR thallium flux fluorescence; inhibition, % at 10 µM; shares compounds with KCNQ1 inh;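 active means mean percent inhibition of the KCNQ2 thallium signal more than 5 SD above the buffer-only control wells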;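 further: KCNQ2 expressed in CHO cells; 0% = buffer control wells and 100% = XE-991 inhibitor control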
# KCNQ1 KCNE1 spec – KCNQ1/KCNE1 channel inhibition, selectivity assay for KCNQ1 inhibitor project, CHO-K1 cells, thallium flux, FluxOR; inhibition, % at 10 µM; AID 652147, 2013; FluxOR thallium flux fluorescence; 1,600 compounds, 77% hits; shares compounds with KCNQ1 inh;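 active means mean percent inhibition of duplicate wells above the buffer-only control mean plus 3 SD of those controls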;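 further: 0% = buffer only wells and 100% = XE-991 inhibitor control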
# KCNK9 inh conf – KCNK9 potassium channel inhibitors, confirmation, HEK293 cells, thallium flux, duplicate; shares compounds with KCNK9 inh; FluxOR thallium flux fluorescence; inhibition, % at 10 µM; 4,900 compounds, 43% hits; AID 492992, 2010;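 active means thallium signal inhibited by more than 5 SD of the compound-free buffer control wells, on both duplicate plates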;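 further: 0% = assay buffer control wells without compound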
# Kir21 sel – mouse Kir2.1 channel inhibition, confirmation, selectivity assay for KCNK9 modulator project, cell-based, HEK293, thallium flux; shares compounds with KCNK9 inh; Kir2.1 cells, FluxOR thallium flux fluorescence; inhibition, % at 10 µM; 4,900 compounds, 4% hits;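 active means thallium signal drop more than 5 SD beyond the mean of the no-compound control wells, seen in both duplicate plates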;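 further: signal is fluorescence rise after thallium addition divided by baseline fluorescence; plate controls were assay buffer only for no effect and full block by chlorpromazine control for full effect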
# HEK293 Tl ctr – thallium flux in non-induced HEK293 cells, confirmation, counter-screen for KCNK9 inhibitor project, cell-based, second counter screen, non-induced KCNK9-HEK293; inhibition, % at 10 µM; 4,900 compounds, 40% hits; FluxOR thallium flux; shares compounds with KCNK9 inh;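 active means thallium signal drop beyond 5 SD of the untreated control mean, on both duplicate plates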;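 further: plate controls were buffer only IC0 wells for no effect and SID17386958 at its maximal inhibitory level for full effect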
# KCNK3 inh conf – retest of human KCNK3 channel inhibitors, confirmation, CHO cells, FluxOR thallium flux, triplicate; shares compounds with KCNK3 block; FluxOR fluorescence; 0% buffer, 100% carvedilol maximal block; ratio percent of control, % at 10 µM; 2,400 compounds, 99% hits; AID 651638, 2012;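 active means ratio percent of control, averaged over triplicates, above buffer control mean plus 5 SD, cut at about 64% in these data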;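 further: ratio is the fluorescence rise from min to max over baseline after thallium stimulus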
# KCNK3 noninduced – thallium flux inhibition in non-induced cells, primary screen, counter-screen for KCNK3 inhibitor project, cell-based, non-induced KCNK3 line, FluxOR thallium, triplicate; shares compounds with KCNK3 block; non-induced KCNK3 parental cells; stronger effect = lower value; thallium flux ratio (lower = more inhibition) at 10 µM; 2,400 compounds, 40% hits;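 active means thallium flux ratio, averaged over three wells, more than 5 SD below the buffer control mean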;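 further: host cells are CHO cells without KCNK3 induction; ratio is peak minus trough fluorescence over baseline then normalized to buffer controls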
# The depositor's hits bear a star; i = inactive; nt = not tested or not shown; + = active, no number. This is a sample that favours compounds with a hit; in the whole collection about 3.7% have one here.
SMILES,KCNQ1 inh,KCNQ1 pot,KCNK3 block,KCNK9 inh,hERG rescue,Kir21 block,KCNQ1 inh valid,CHO Tl flux,KCNQ1 APC inh,KCNQ2 spec,KCNQ1 KCNE1 spec,KCNK9 inh conf,Kir21 sel,HEK293 Tl ctr,others
Cn1c2ccccc2c2cnn(CC(=O)N3CCCCC3)c(=O)c21,i,i,i,i,-14,-0.01,nt,nt,nt,nt,nt,nt,nt,nt,
COc1ccc(-c2csc3ncnc(N4CCN(c5ccccc5)CC4)c23)cc1,15*,i,i,-6.7*,-13,0.13,134*,0.37*,nt,132%*,+,nt,nt,nt,KCNK3 inh conf=106*;KCNK3 noninduced=0.13*
COc1ccc(-n2nc(C)c3c(=O)c4c([nH]c32)CCCC4)cc1,i,i,i,i,-1,-0.37,nt,nt,nt,nt,nt,nt,nt,nt,
COc1cc2c(cc1OC)C(c1ccc(-c3ccccc3Cl)o1)=NCC2,12*,i,-12*,i,-31,0.01,136*,0.37*,nt,145%*,196%*,nt,nt,nt,KCNK3 inh conf=101*;KCNK3 noninduced=0.12*
Cc1ccc(Cl)cc1NC(=O)CC(O)(C(F)(F)F)C(F)(F)F,8*,i,i,-19*,-18,1.1,90*,0.47,nt,i,83%*,i,29%*,28%*,
COCCn1c(-c2ccc(OC)cc2)cnc1N,i,i,i,i,-7,0.3,nt,nt,nt,nt,nt,nt,nt,nt,
O=C(OCc1ccccc1Cl)c1ccc(-n2cnnc2)cc1,i,i,i,i,-15,0.45,nt,nt,nt,nt,nt,nt,nt,nt,
COc1ccc(N=c2cc(-c3ccc(O)cc3)oc3ccccc23)cc1,i,i,i,i,-21,1.1,nt,nt,nt,nt,nt,nt,nt,nt,
O=C(N/N=C/C=C/c1ccc(Br)cc1)C(O)c1ccccc1 (stereo unspecified),i,i,i,i,-6,-0.27,nt,nt,nt,nt,nt,nt,nt,nt,
CC(C)(CN1CCN(C(c2ccccc2)c2ccccc2)CC1)NS(=O)(=O)c1ccccc1,6*,i,i,-9.6*,-2,-0.16,106*,0.44,i,i,116%*,40%*,i,47%*,KCNK3 inh conf=103*;KCNK3 noninduced=0.16*
CC(=O)Nc1ccc(NC2CCCCC2NS(=O)(=O)c2ccccc2)cc1 (stereo unspecified),i,i,i,i,-7,0.66,nt,nt,nt,nt,nt,nt,nt,nt,
O=C(COc1ccccc1Cl)c1ccc2c(c1)CCCC2,6*,i,i,i,-7,1.5,94*,0.43,i,92%*,119%*,i,i,37%*,
Cn1c(N2CCN(C(c3ccccc3)c3ccccc3)CC2)nc2ccccc21,12*,i,-13*,-14*,-15,0.69,142*,0.39,i,142%*,+,84%*,i,i,KCNK3 inh conf=117*;KCNK3 noninduced=0.16*
COc1ccc(/C=N/n2c(C3CCCCC3)n[nH]c2=S)c(OC)c1,i,i,i,i,-2,0.49,nt,nt,nt,nt,nt,nt,nt,nt,
CC1CC(NC(=O)c2cc3c(=O)n4ccccc4nc3n2C)CC(C)(C)C1 (stereo unspecified),6*,i,-9.2*,i,-7,-0.87,38*,0.42,nt,101%*,i,nt,nt,nt,KCNK3 inh conf=96*;KCNK3 noninduced=i
CC1(C)SC2c3ccccc3C(=O)N2C1C(=O)O (stereo unspecified),nt,nt,i,nt,nt,nt,nt,nt,nt,nt,nt,nt,nt,nt,
CC1CN(S(=O)(=O)c2cc(C(=O)NCCC3=CCCCC3)ccc2Cl)CC(C)O1 (stereo unspecified),i,i,i,i,-8,-0.35,nt,nt,nt,nt,nt,nt,nt,nt,
CCC(=O)c1ccc(OCC(=O)Nc2cccc(S(=O)(=O)N(C)c3ccccc3)c2)cc1,nt,nt,i,nt,nt,nt,nt,nt,nt,nt,nt,nt,nt,nt,
CCOC(=O)Nc1nc(-c2ccccc2)c(C(=O)c2ccc(Cl)cc2)s1,7*,i,-8.7*,-15*,-12,0.41,98*,0.36*,nt,94%*,171%*,40%*,i,42%*,KCNK3 inh conf=125*;KCNK3 noninduced=0.16*
CCN1C=C(Cc2ccccc2C)C2=C(C1)C(c1ccccc1C)C(C#N)=C(N)O2 (stereo unspecified),12*,i,-8.9*,-6.7*,-21,-0.41,116*,0.32*,nt,105%*,104%*,nt,nt,nt,KCNK3 inh conf=118*;KCNK3 noninduced=0.13*
CC(C)c1ccc(NC(=S)NCc2ccc3c(c2)OCO3)cc1,8*,i,i,i,-15,1.8,82*,0.51,nt,i,61%*,nt,nt,nt,
